Measurements from PubChem BioAssay AID652204 (Vanderbilt Specialized Chemistry Center, 2013).
Calls of active or inactive are those of the source. The rule behind the calls is not given here.

Molecular target: Metabotropic glutamate receptor 4 (Rattus norvegicus) (UniProt P31423)
Test: glutamate potency shift at rat mGlu4 – cell-based, CHO, Gqi5, Fluo4 calcium, selectivity assay for mGlu5 silent allosteric modulator project (AID 652204)
Conditions: CHO rmGlu4/Gqi5, Fluo4 calcium mobilization, glutamate CRC
In short: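 Test system: CHO cells expressing rat mGlu4 together with Gqi5; Medium: HBSS buffer with probenecid 2.5 mM, HEPES 20 mM, pH 7.4; Also added: glutamate 9-point series up to 1 mM; Dosing: 10 µM compound, 1% DMSO; Times: 37 °C 60-min dye-loading, compound 20 s, glutamate 80 s; Detection: Fluo4 calcium-dye fluorescence.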

Metabotropic glutamate receptor 4 (Rattus norvegicus), sequence (P31423 whole entry, looked up): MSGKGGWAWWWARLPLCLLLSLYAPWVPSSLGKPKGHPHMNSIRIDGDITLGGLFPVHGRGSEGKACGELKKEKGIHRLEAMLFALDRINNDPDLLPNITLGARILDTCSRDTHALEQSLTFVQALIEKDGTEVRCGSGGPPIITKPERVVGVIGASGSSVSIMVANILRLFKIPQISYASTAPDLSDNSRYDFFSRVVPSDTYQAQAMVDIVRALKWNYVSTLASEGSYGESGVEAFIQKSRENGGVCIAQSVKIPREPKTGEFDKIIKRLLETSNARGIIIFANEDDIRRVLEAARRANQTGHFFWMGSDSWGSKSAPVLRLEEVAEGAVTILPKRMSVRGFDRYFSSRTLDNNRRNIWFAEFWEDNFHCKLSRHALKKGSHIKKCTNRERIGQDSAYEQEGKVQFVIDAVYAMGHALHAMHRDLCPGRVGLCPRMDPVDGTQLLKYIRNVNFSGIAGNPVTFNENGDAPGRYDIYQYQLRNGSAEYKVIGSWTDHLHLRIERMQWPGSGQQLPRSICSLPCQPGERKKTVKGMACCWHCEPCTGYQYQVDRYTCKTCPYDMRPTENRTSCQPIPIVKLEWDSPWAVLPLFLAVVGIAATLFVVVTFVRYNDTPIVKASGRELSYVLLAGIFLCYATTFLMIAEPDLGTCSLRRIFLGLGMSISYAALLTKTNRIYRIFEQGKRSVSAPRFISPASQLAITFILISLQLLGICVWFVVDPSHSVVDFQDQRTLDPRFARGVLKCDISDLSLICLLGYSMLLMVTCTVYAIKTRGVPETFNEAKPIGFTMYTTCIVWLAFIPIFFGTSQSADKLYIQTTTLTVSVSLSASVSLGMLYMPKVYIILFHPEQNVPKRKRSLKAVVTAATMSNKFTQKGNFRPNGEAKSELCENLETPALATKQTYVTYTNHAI

glutamate EC50 in presence of 10 uM compound: inactive
fold shift (measured here: glutamate EC50 fold shift, at 10 µM): 1.23
Structure (SMILES): O=C(c1ccc(C#Cc2cccc(F)c2)cn1)N1CC2CC2C1 (configuration not stated)
